Converted amounts (≈) assume the structure as drawn.
What follows are molecules tested on Toxoplasma gondii (assay: Antiparasitic activity against Toxoplasma gondii infected in HFF after 24 hrs by [3H]uracil incorporation assay). Conditions: not given.
Type: functional
How it was run: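 Human foreskin fibroblasts were infected with T. gondii tachyzoites and given 1 h to invade before inhibitors were added. Cultures ran 3 days, then 3H-uracil was added for a further day. Parasite growth was read as uracil incorporation by liquid scintillation counting. MIC50 and MIC90 are the concentrations giving 50% and 90% growth inhibition. There were 6 replicate samples per group.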

Structure (SMILES)	MIC50 [µM]	MIC90 [µM]
O=c1[nH]c2ccccc2n1Cc1ccc([N+](=O)[O-])cc1	20 (≈ 5.39 µg/mL)	> 24
CC(=O)Nc1ccccc1Oc1ccc(Cl)cc1O	> 24	> 24
O=C(c1ccc([N+](=O)[O-])cc1)n1c(=O)[nH]c2ccccc21	> 24	> 24
Nc1ccccc1CNC(=O)COc1ccc([N+](=O)[O-])cc1	> 24	> 24
NC(=O)c1ccc(Cn2ccc(OCc3ccccc3)cc2=O)c(Cl)c1	> 24	> 24
O=c1cc(OCc2ccccc2)ccn1Cc1ccc([N+](=O)[O-])cc1Cl	3 (≈ 1.11 µg/mL)	15 (≈ 5.56 µg/mL)
N#Cc1ccc(Cn2ccc(OCc3ccccc3)cc2=O)c(Cl)c1	18 (≈ 6.31 µg/mL)	23 (≈ 8.07 µg/mL)
CC(=O)Nc1ccc(Oc2ccc(Cl)cc2O)cn1	> 24	> 24
CN(Cc1cc2ccccc2n1C)C(=O)/C=C/c1ccc(N)nc1	> 6	> 6
CCCc1cc(O)c(Oc2ccc(-c3nn[nH]n3)cc2)c(O)c1	> 24	> 24
Nc1ccc(/C=C/C(=O)NCc2ccccc2N)cn1	> 6	> 6
O=[N+]([O-])c1ccccc1Oc1ccc(Cl)cc1O	14 (≈ 3.72 µg/mL)	23 (≈ 6.11 µg/mL)
O=c1[nH]c2ccccc2n1S(=O)(=O)c1ccc([N+](=O)[O-])cc1	> 24	> 24
CCCc1cc(O)c(Oc2ccc(C(=O)O)cc2Cl)c(O)c1	> 24	> 24
Oc1ccc(Oc2ccc(Cl)cc2O)cc1	> 6	> 6
Nc1cc(Cl)ccc1Oc1ccccc1	6 (≈ 1.32 µg/mL)	> 6
CCCc1cc(O)c(Oc2ccc(C(N)=O)cc2)c(O)c1	20 (≈ 5.75 µg/mL)	> 24
CCCc1ccc(Oc2cccc([N+](=O)[O-])c2)c(O)c1	> 6	> 6
O=[N+]([O-])c1ccc(Oc2ccc(Cl)cc2O)cc1	17 (≈ 4.52 µg/mL)	23 (≈ 6.11 µg/mL)
Oc1cc(Cl)ccc1Oc1ccc(Cl)cc1Cl [TRICLOSAN]	5 (≈ 1.45 µg/mL)	> 6

Structure (SMILES)	MIC50 [µM]	MIC90 [µM]
Oc1cc(Cl)ccc1Oc1ccccc1	5 (≈ 1.1 µg/mL)	> 6
CCCc1cc(O)c(Oc2ccc(C#N)cc2)c(O)c1	> 6	> 6
CC(=O)Nc1ccc(/C=C/C(=O)N(C)Cc2cc3ccccc3n2C)cn1	> 6	> 6
Oc1cc(Cl)ccc1Oc1cnccn1	> 6	> 6
CCCc1cc(O)c(Oc2ccc(C#N)cc2Cl)c(O)c1	15 (≈ 4.56 µg/mL)	22 (≈ 6.68 µg/mL)
O=C(O)c1ccc(Cn2ccc(OCc3ccccc3)cc2=O)c(Cl)c1	> 24	> 24
Oc1ccc(Oc2ccc(O)cc2O)cc1	> 6	> 6
COc1ccc(NC(=O)/C=C/c2ccc(N)nc2)cc1	> 6	> 6
CCOC(=O)C(C)OC(=O)c1cc(Oc2ccc(C(F)(F)F)cc2Cl)ccc1[N+](=O)[O-] (centres undefined) [LACTOFEN]	16 (≈ 7.39 µg/mL)	23 (≈ 10.6 µg/mL)
CCCc1cc(O)c(Oc2ccc(C#N)cc2Cl)c(OC)c1	> 6	> 6
O=c1[nH]c2ccccc2n1-c1ccc([N+](=O)[O-])c(Cl)c1	> 24	> 24
CCCc1ccc(Oc2cccc(CCO)c2)c(O)c1	> 6	> 6
COc1ccc(NC(=O)COc2ccc([N+](=O)[O-])cc2)cc1	23 (≈ 6.95 µg/mL)	> 24
CC(=O)Nc1ccc(Oc2ccc(Cl)cc2O)cc1	> 24	> 24
Nc1ccc(Nc2ccccc2)c(N)c1	> 6	> 6
Oc1cc(Cl)ccc1Oc1ccc(-c2ccccc2)cc1	6 (≈ 1.78 µg/mL)	20 (≈ 5.94 µg/mL)
CC(C)(C)C(=O)Nc1cc(Cl)ccc1Oc1ccccc1	> 6	> 6
Oc1ccc(Oc2ccccc2)c(O)c1	> 6	> 6
CCCc1ccc(Oc2cccc(Cl)c2)c(O)c1	> 6	> 6

The molecules below were run against T1, Enoyl-acyl carrier reductase (Toxoplasma gondii, UniProt Q6UCJ9) (assay: Inhibition of Toxoplasma gondii enoyl reductase). Conditions: not given.
T1 sequence (Q6UCJ9 whole entry): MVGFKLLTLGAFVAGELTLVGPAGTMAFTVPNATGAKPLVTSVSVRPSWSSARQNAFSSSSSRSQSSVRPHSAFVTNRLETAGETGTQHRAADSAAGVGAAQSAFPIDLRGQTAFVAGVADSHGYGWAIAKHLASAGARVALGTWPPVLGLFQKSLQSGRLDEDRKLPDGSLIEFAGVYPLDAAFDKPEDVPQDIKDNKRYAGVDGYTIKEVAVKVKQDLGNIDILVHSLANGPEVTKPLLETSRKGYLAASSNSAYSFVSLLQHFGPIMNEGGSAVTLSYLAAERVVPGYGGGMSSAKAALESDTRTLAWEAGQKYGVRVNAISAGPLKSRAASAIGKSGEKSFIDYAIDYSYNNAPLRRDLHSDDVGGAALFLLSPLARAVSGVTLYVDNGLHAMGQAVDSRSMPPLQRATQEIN
How it was run: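 Recombinant TgENR (20 nM) was assayed in 100 mM Na/K phosphate pH 7.5, 150 mM NaCl and 100 μM NADH. Compounds were added in DMSO (2% final), and reactions were started at 25°C with 100 μM crotonyl-CoA. NADH consumption was followed at 340 nm.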

Structure (SMILES)	IC50 [nM]
O=c1cc(OCc2ccccc2)ccn1Cc1ccc([N+](=O)[O-])cc1Cl	> 20000
N#Cc1ccc(Cn2ccc(OCc3ccccc3)cc2=O)c(Cl)c1	> 20000
O=[N+]([O-])c1ccccc1Oc1ccc(Cl)cc1O	290
Nc1cc(Cl)ccc1Oc1ccccc1	> 20000
CCCc1cc(O)c(Oc2ccc(C(N)=O)cc2)c(O)c1	280
O=[N+]([O-])c1ccc(Oc2ccc(Cl)cc2O)cc1	45
CCCc1cc(O)c(Oc2ccc(C#N)cc2Cl)c(O)c1	< 20

What follows are molecules tested on HFF (assay: Toxicity to HFF). Conditions: human.
Type: cell-based
How it was run: (§1)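 Host-cell toxicity was tested on non-confluent fibroblast monolayers by 3H-thymidine incorporation, alongside visual inspection of monolayer integrity. Testing ran simultaneously with the parasite inhibition assay, and the highest concentration tested was scored.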

Structure (SMILES)	Activity [µM]
CN(Cc1cc2ccccc2n1C)C(=O)/C=C/c1ccc(N)nc1	> 6
Nc1ccc(/C=C/C(=O)NCc2ccccc2N)cn1	> 6
Oc1ccc(Oc2ccc(Cl)cc2O)cc1	> 6
CCCc1ccc(Oc2cccc([N+](=O)[O-])c2)c(O)c1	6
Oc1cc(Cl)ccc1Oc1ccc(Cl)cc1Cl [TRICLOSAN]	> 6
Oc1cc(Cl)ccc1Oc1ccccc1	> 6
CCCc1cc(O)c(Oc2ccc(C#N)cc2)c(O)c1	3
CC(=O)Nc1ccc(/C=C/C(=O)N(C)Cc2cc3ccccc3n2C)cn1	> 6
Oc1cc(Cl)ccc1Oc1cnccn1	> 6
Oc1ccc(Oc2ccc(O)cc2O)cc1	6
COc1ccc(NC(=O)/C=C/c2ccc(N)nc2)cc1	> 6
CCCc1cc(O)c(Oc2ccc(C#N)cc2Cl)c(OC)c1	> 6
CCCc1ccc(Oc2cccc(CCO)c2)c(O)c1	> 6
Nc1ccc(Nc2ccccc2)c(N)c1	< 1.5
CC(C)(C)C(=O)Nc1cc(Cl)ccc1Oc1ccccc1	> 6
Oc1ccc(Oc2ccccc2)c(O)c1	6
CCCc1ccc(Oc2cccc(Cl)c2)c(O)c1	> 6

The molecules below were run on HFF (assay: Toxicity to HFF at highest concentration). Conditions: human.
Type: cell-based
How it was run: as §1

Structure (SMILES)	Activity
O=c1cc(OCc2ccccc2)ccn1Cc1ccc([N+](=O)[O-])cc1Cl	Non-toxic
N#Cc1ccc(Cn2ccc(OCc3ccccc3)cc2=O)c(Cl)c1	Non-toxic
CN(Cc1cc2ccccc2n1C)C(=O)/C=C/c1ccc(N)nc1	Non-toxic
CCCc1cc(O)c(Oc2ccc(-c3nn[nH]n3)cc2)c(O)c1	Non-toxic
Nc1ccc(/C=C/C(=O)NCc2ccccc2N)cn1	Non-toxic
O=[N+]([O-])c1ccccc1Oc1ccc(Cl)cc1O	Non-toxic
CCCc1cc(O)c(Oc2ccc(C(=O)O)cc2Cl)c(O)c1	Non-toxic
Oc1ccc(Oc2ccc(Cl)cc2O)cc1	Non-toxic
Nc1cc(Cl)ccc1Oc1ccccc1	Non-toxic
CCCc1cc(O)c(Oc2ccc(C(N)=O)cc2)c(O)c1	Non-toxic
CCCc1ccc(Oc2cccc([N+](=O)[O-])c2)c(O)c1	Non-toxic
O=[N+]([O-])c1ccc(Oc2ccc(Cl)cc2O)cc1	Non-toxic
Oc1cc(Cl)ccc1Oc1ccccc1	Non-toxic
CCCc1cc(O)c(Oc2ccc(C#N)cc2)c(O)c1	Non-toxic
CC(=O)Nc1ccc(/C=C/C(=O)N(C)Cc2cc3ccccc3n2C)cn1	Non-toxic
Oc1cc(Cl)ccc1Oc1cnccn1	Non-toxic
CCCc1cc(O)c(Oc2ccc(C#N)cc2Cl)c(O)c1	Non-toxic
Oc1ccc(Oc2ccc(O)cc2O)cc1	Non-toxic
COc1ccc(NC(=O)/C=C/c2ccc(N)nc2)cc1	Non-toxic
CCOC(=O)C(C)OC(=O)c1cc(Oc2ccc(C(F)(F)F)cc2Cl)ccc1[N+](=O)[O-] (centres undefined) [LACTOFEN]	Non-toxic
CCCc1cc(O)c(Oc2ccc(C#N)cc2Cl)c(OC)c1	Non-toxic
CCCc1ccc(Oc2cccc(CCO)c2)c(O)c1	Non-toxic
Nc1ccc(Nc2ccccc2)c(N)c1	Non-toxic
Oc1cc(Cl)ccc1Oc1ccc(-c2ccccc2)cc1	Non-toxic
CC(C)(C)C(=O)Nc1cc(Cl)ccc1Oc1ccccc1	Non-toxic
Oc1ccc(Oc2ccccc2)c(O)c1	Non-toxic
CCCc1ccc(Oc2cccc(Cl)c2)c(O)c1	Non-toxic
